Results published in ChEMBL document CHEMBL1124291, “New actinomycin D analogues as superior chemotherapeutic agents against primary and advanced colon tumors and colon xenografts in nude mice” (J Med Chem, 1988).

What was measured:
P388 (Mus musculus) [1] = assay: Percent of the tissue bound conjugates isolated from incubation mixture containing tumor cell homogenate(T)
B16 [2] = assay: in vivo Antitumor activity against B16 melanoma cells at dose 300 ug/Kg /inj measured as Mean survival time (MST); assay type: functional, Mus musculus
In short: (§1)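 BDF1 mice in groups of nine were implanted ip on day 0 with 0.2 mL of 1:5 (w/v) B16 melanoma brei; drugs were given ip. Survival is reported as median survival time in days with range, and as %ILS, with survivors counted on day 65 out of total injected.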

Rattus norvegicus [3] = organism: Rattus norvegicus; assay: Percent of the unidentified metabolites isolated from incubation mixture containing rat microsomes; assay type: functional
In short: (§2)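 Tritiated analogues were incubated with two systems. (T) sonicated P388 cell homogenates, 37 °C for 16 h. (M) liver microsomes from phenobarbital-induced rats, 6 h with an NADPH-generating system (glucose-6-phosphate dehydrogenase plus glucose 6-phosphate). Metabolites and water-soluble conjugates were isolated, separated by HPLC and expressed as percentages.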

P388 (Mus musculus) [4] = assay: Percent of the protein conjugates isolated from incubation mixture containing tumor cell homogenate(T)
P388 (Mus musculus) [5] = assay: Percent of the unconverted isolated from incubation mixture containing tumor cell homogenate(T)
MC-38 [6] = assay: Activity against advanced carcinoma C38 Tumor in CDF1 Mice at dose 1.20 mg/ kg measured as % inhibition of tumor; assay type: functional; settings: Mus musculus
P388 [7] = assay: 50% inhibition of incorporation precursor [14C]uridine into RNA P388 cell lines; assay type: functional, cell-based; settings: Mus musculus
Rattus norvegicus [8] = organism: Rattus norvegicus; assay: The formation of adrenochrome from epinephrine in the absence of SOD(super oxide dismutase); assay type: functional
In short: (§3)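 Drug-stimulated superoxide generation with rat liver microsomal enzymes and NADPH as cofactor. NADPH oxidation was read at 340 nm. Adrenochrome formed from epinephrine was read at 480 nm, with or without superoxide dismutase. % stimulation = [(drug-stimulated rate − basal rate)/basal rate] × 100. Values are mean ± standard error of triplicate analyses.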

Mus musculus = organism: Mus musculus; assay: Percent of the SAD glucuronide and/or sulfate isolated from incubation mixture containing tumor cell homogenate(T) after 8.0, 10.5 min
P388 (Mus musculus) [9] = assay: Percent of the unidentified metabolites isolated from incubation mixture containing tumor cell homogenate(T)
Rattus norvegicus [10] = organism: Rattus norvegicus; assay: Percent of the tissue bound conjugates isolated from incubation mixture containing rat microsomes; assay type: functional
In short: as §2

[11] = DNA-cleaving ability expressed as % of closed circular pBR322 DNA cleaved at 10 uM conc 10 uM
MC-38 [12] = assay: Number of toxic deaths/number of mice in a group of non tumored mice treated in parallel with the tumor-bearing mice and observed for 100 days at a dose 0.60 mg/Kg; value given as 1/9; assay type: toxicity; settings: mouse, in vivo, 0.6 mg/kg, 2400 h
In short: (§4)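 Non-tumored CDF1 mice were treated in parallel with colon 38 tumor-bearing mice: iv injections on days 1, 5 and 9, groups of nine. Deaths were counted over 100 days of observation and reported as toxic deaths / mice in group.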

Rattus norvegicus [13] = organism: Rattus norvegicus; assay: DNA-cleaving ability expressed as % of closed circular pBR322 DNA cleaved at 100 uM conc 100 uM; assay type: functional
In short: (§5)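 pBR322 DNA (200 μM nucleotides) in 10 mM Tris·HCl pH 7.8 and 50 mM NaCl, with 4 mM Na₂S₂O₄ and 100 μM FeCl₂. Incubated with drug for 1 h at 20 °C, kept air-saturated. Supercoiled and open-circular forms were separated by agarose gel electrophoresis, stained with ethidium bromide and quantitated by densitometry. % cleaved was calculated from the open- and closed-circular amounts.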

Rattus norvegicus [14] = organism: Rattus norvegicus; assay: Percent of the SAD isolated from incubation mixture containing tumor cell homogenate(T) after 7.7 min; assay type: functional
In short: as §2

Rattus norvegicus [15] = organism: Rattus norvegicus; assay: DNA-cleaving ability expressed as % of closed circular pBR322 DNA cleaved […] conc 50 uM; assay type: functional
In short: as §5

MC-38 [16] = assay: Mean survival time of treated / untreated group x100. (number of over 100-day survivors/number of total mice in the group) at a dose 0.30 mg/kg; assay type: functional, Mus musculus; settings: dose 0.3 mg/kg
In short: (§6)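 CDF1 mice were implanted sc on day 0 with colon 38 adenocarcinoma fragments (70 mg) and given iv drug on days 1, 5 and 9. %T/C = median survival of treated / untreated × 100. Number of mice surviving over 100 days / group total is given in parentheses.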

Rattus norvegicus [17] = organism: Rattus norvegicus; assay: Percent of the SAD isolated from incubation mixture containing rat micro somes, after 20.0 min
MC-38 [18] = assay: Number of toxic deaths/number of mice in a group of non tumored mice treated in parallel with the tumor-bearing mice and observed for 100 days at a dose 0.30 mg/Kg; value given as 0/9; assay type: functional, Mus musculus
In short: as §4

P388 [19] = assay: Antitumor activity in P388/ADR (adriamycin resistant) in male BDF1 mice measured as optimal dose at dose 0.10-1.0 mg/kg/ inj, inp
P388 [20] = assay: 50% inhibition of incorporation of precursor [3H]thymidine into DNA P388 cell lines; assay type: functional, cell-based; settings: Mus musculus, P388, 2 h
MC-38 [21] = assay: Activity against advanced carcinoma C38 Tumor in CDF1 Mice at dose 0.60 mg/ kg measured as % inhibition of tumor; assay type: functional; settings: Mus musculus
MC-38 [22] = assay: Number of toxic deaths/number of mice in a group of non tumored mice treated in parallel with the tumor-bearing mice and observed for 100 days at a dose 1. 20 mg/Kg; value given as 2/9; assay type: toxicity, cell-based; settings: mouse, in vivo, 2400 h
In short: as §4

MC-38 [23] = assay: Activity against advanced carcinoma C38 Tumor in CDF1 Mice at dose 0.30 mg/ kg measured as % inhibition of tumor; assay type: functional; settings: Mus musculus
pBR322 plasmid DNA = assay: DNA-cleaving ability expressed as % of closed circular pBR322 DNA cleaved […]
MC-38 [24] = assay: Mean survival time of treated / untreated group x100. (number of over 100-day survivors/number of total mice in the group) at a dose 0.60 mg/kg; assay type: functional, Mus musculus; settings: dose 0.6 mg/kg
In short: as §6

B16 [25] = assay: in vivo Antitumor activity against B16 melanoma cells at a optimal dose 300 ug/Kg /inj measured as %ILS (%increase life span); assay type: functional; settings: Mus musculus
In short: as §1

Rattus norvegicus [26] = organism: Rattus norvegicus; assay: Percent of the protein conjugates isolated from incubation mixture containing rat microsomes; assay type: functional
In short: as §2

Rattus norvegicus [27] = organism: Rattus norvegicus; assay: Percent of the unconverted isolated from incubation mixture containing rat microsomes; assay type: functional
In short: as §2

HT-29 [28] = assay: 50% inhibition of incorporationf precursor [3H]thymidine into RNA HT-29 cell lines; assay type: functional, cell-based; settings: Homo sapiens, HT-29, 2 h; in the assay text read “[14C]uridine” for “[3H]thymidine”
In short: (§7)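 HT-29 colon carcinoma monolayers, 10^4 cells per well, five wells per concentration. Drug exposure lasted 2 h, with [³H]thymidine and [2-¹⁴C]uridine (0.5 μCi each) added for the last hour. Cells were washed, trypsinized, counted and precipitated onto glass-fiber filters with 10% TCA. Acid-precipitable radioactivity was measured. IC50 is the concentration inhibiting 50% of incorporation; data are averages of replicate experiments.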

HT-29 [29] = assay: 50% inhibition of incorporationf precursor [3H]thymidine into DNA HT-29 cell lines; assay type: functional, cell-based; settings: Homo sapiens, HT-29, 2 h
In short: as §7

Rattus norvegicus [30] = organism: Rattus norvegicus; assay: Stimulation of NADPH oxidation in the presence of rat liver microsomes; assay type: functional
In short: as §3

MC-38 [31] = assay: Mean survival time of treated / untreated group x100. (number of over 100-day survivors/number of total mice in the group) at a dose 1.20 mg/kg; assay type: functional, Mus musculus; settings: dose 1.2 mg/kg
In short: as §6

Rattus norvegicus [32] = organism: Rattus norvegicus; assay: The formation of adrenochrome from epinephrine in the presence of SOD(super oxide dismutase); + denotes ' Inhibited'; assay type: functional
In short: as §3

**Q.** With Cc1c2oc3c(C)c4oc(CC(=O)NCCCCN)nc4c(C(=O)N[C@@H]4C(=O)N[C@H](C(C)C)C(=O)N5CCC[C@H]5C(=O)N(C)CC(=O)N(C)[C@@H](C(C)C)C(=O)O[C@@H]4C)c3nc-2c(C(=O)N[C@@H]2C(=O)N[C@H](C(C)C)C(=O)N3CCC[C@H]3C(=O)N(C)CC(=O)N(C)[C@@H](C(C)C)C(=O)O[C@@H]2C)c(N)c1=O as the compound, how does the Activity (P388 (Mus musculus) [1]) read?
**A.** 5%

**Q.** What about the MST (B16 [2]) of the same compound?
**A.** 62

**Q.** What about the Activity (Rattus norvegicus [3]) of the same compound?
**A.** 8%

**Q.** What about the Activity (P388 (Mus musculus) [4]) of the same compound?
**A.** 8%

**Q.** And the Activity (P388 (Mus musculus) [5])?
**A.** 20%

**Q.** What about the inhibition in vivo at 1.2 mg/kg (MC-38 [6]) of the same compound?
**A.** 94%

**Q.** And the IC50 (P388 [7])?
**A.** 55 nM

**Q.** And the Adrenochrome formation (Rattus norvegicus [8])?
**A.** 22.1 nM min-1 (mg of protein)-1

**Q.** And the Activity (Mus musculus)?
**A.** 40%

**Q.** What about the Activity (P388 (Mus musculus) [9]) of the same compound?
**A.** 5%

**Q.** And the Activity (Rattus norvegicus [10])?
**A.** 5%

**Q.** What about the Activity [11] of the same compound?
**A.** 40%

**Q.** And the Toxic deaths (MC-38 [12])?
**A.** 1

**Q.** What about the Activity (Rattus norvegicus [13]) of the same compound?
**A.** 58%

**Q.** And the Activity (Rattus norvegicus [14])?
**A.** 20%

**Q.** What about the Activity (Rattus norvegicus [15]) of the same compound?
**A.** 50%

**Q.** What about the T/C (MC-38 [16]) of the same compound?
**A.** 170%

**Q.** What about the Activity (Rattus norvegicus [17]) of the same compound?
**A.** 65%

**Q.** What about the Toxic deaths (MC-38 [18]) of the same compound?
**A.** 0

**Q.** What about the optimal dose (P388 [19]) of the same compound?
**A.** 1 mg/kg

**Q.** What about the IC50 (P388 [20]) of the same compound?
**A.** 430 nM

**Q.** What about the inhibition in vivo at 0.6 mg/kg (MC-38 [21]) of the same compound?
**A.** 93%

**Q.** What about the Toxic deaths (MC-38 [22]) of the same compound?
**A.** 2

**Q.** And the inhibition in vivo at 0.3 mg/kg (MC-38 [23])?
**A.** 80%

**Q.** And the Activity (pBR322 plasmid DNA)?
**A.** 45%

**Q.** And the T/C (MC-38 [24])?
**A.** 250%

**Q.** And the ILS at 0.3 mg/kg (B16 [25])?
**A.** 114%

**Q.** And the Activity (Rattus norvegicus [26])?
**A.** 10%

**Q.** What about the Activity (Rattus norvegicus [27]) of the same compound?
**A.** 10%

**Q.** And the IC50 (HT-29 [28])?
**A.** 65 nM

**Q.** What about the IC50 (HT-29 [29]) of the same compound?
**A.** 365 nM

**Q.** And the NADPH oxidation (nM min-1 (mg of protein)-1) (Rattus norvegicus [30])?
**A.** 87.1

**Q.** And the T/C (MC-38 [31])?
**A.** 231%

**Q.** And the Adrenochrome formation (Rattus norvegicus [32])?
**A.** Inhibited
